We go through three compounds from ChEMBL document CHEMBL4177769, “Highly Selective and Potent Ectonucleotide Pyrophosphatase-1 (NPP1) Inhibitors Based on Uridine 5'-Pα,α-Dithiophosphate Analogues” (J Med Chem, 2018).

Active and inactive are the calls of the source. The rule behind the calls is not given here.

Usually inhibition stands for the percentage by which the read-out fell short of the control.

Assay [1] has as its target T1, Ectonucleotide pyrophosphatase/phosphodiesterase family member 1 (Homo sapiens) (UniProt P22413).
T1 sequence (whole entry): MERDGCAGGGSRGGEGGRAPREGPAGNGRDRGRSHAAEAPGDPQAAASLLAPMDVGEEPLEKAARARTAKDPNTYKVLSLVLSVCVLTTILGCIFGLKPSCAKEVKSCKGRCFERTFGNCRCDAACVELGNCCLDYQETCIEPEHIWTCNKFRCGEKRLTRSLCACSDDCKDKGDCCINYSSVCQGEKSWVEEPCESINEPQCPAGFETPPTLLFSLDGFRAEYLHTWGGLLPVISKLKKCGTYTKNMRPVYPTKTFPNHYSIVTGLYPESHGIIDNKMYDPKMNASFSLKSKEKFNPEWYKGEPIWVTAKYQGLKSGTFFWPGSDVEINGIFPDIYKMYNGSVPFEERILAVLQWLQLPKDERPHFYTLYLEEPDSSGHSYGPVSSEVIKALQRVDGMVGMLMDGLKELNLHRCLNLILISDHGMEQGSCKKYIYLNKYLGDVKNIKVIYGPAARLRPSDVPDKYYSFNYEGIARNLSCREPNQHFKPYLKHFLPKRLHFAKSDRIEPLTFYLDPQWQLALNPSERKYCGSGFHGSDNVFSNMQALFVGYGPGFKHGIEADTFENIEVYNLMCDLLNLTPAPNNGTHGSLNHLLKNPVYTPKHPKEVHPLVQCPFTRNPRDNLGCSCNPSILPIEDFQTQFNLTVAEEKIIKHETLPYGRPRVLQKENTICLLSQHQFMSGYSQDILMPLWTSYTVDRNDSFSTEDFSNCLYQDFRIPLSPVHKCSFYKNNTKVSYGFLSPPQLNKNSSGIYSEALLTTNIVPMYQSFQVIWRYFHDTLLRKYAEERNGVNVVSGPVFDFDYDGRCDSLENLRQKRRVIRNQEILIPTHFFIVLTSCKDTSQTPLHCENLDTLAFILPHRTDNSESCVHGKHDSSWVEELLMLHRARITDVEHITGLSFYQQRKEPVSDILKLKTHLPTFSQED
Put plainly: Inhibition of human NPP1 at 100 uM using pNP-TMP as substrate preincubated for 3 mins followed by substrate addition measured after 15 mins relative to control. Summed up:
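Human NPP1 (4−5 μg) or NPP3 (12−14 μg) cell lysate in mM 1 CaCl2, 140 NaCl, 5 KCl, 50 Tris pH 8.5, 37 °C. Compound at 100 μM, 3 min preincubation, 100 μM pNP-TMP substrate. p-Nitrophenol read at 405 nm after 15 min. Blank with enzyme added at end subtracted. Activity without compound taken as 100%. At least two independent experiments in triplicate.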

For assay [2], the target named is T2, Ectonucleoside triphosphate diphosphohydrolase 1 (Homo sapiens) (UniProt P49961).
T2 sequence (whole entry): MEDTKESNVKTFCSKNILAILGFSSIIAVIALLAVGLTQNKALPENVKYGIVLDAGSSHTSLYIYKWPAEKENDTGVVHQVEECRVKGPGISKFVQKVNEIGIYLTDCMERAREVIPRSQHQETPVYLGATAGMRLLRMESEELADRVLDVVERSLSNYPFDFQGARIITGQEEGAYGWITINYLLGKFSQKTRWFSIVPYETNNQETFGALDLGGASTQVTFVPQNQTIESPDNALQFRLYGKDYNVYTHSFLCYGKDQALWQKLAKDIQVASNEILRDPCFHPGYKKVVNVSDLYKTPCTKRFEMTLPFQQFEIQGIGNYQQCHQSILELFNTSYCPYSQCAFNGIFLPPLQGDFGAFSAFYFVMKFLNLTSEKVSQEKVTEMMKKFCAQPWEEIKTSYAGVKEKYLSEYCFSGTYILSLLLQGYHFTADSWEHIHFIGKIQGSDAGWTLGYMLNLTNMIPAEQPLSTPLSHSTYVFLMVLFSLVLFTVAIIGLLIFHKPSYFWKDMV
Put plainly: Inhibition of human NTPDase1 at 100 uM using ATP as substrate preincubated for 3 mins followed by substrate addition measured after 10 mins by malachite green reagent-based assay. Summed up: (§1)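 Compound at 100 μM, 3 min preincubation, 100 μM ATP, 10 min. Stopped with malachite green; Pi read at 630 nm. Blank with enzyme added after stop subtracted. Activity with ATP alone taken as 100%.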

Assay [3] deals with T3, Ectonucleoside triphosphate diphosphohydrolase 2 (Homo sapiens) (UniProt Q9Y5L3).
T3 sequence (whole entry): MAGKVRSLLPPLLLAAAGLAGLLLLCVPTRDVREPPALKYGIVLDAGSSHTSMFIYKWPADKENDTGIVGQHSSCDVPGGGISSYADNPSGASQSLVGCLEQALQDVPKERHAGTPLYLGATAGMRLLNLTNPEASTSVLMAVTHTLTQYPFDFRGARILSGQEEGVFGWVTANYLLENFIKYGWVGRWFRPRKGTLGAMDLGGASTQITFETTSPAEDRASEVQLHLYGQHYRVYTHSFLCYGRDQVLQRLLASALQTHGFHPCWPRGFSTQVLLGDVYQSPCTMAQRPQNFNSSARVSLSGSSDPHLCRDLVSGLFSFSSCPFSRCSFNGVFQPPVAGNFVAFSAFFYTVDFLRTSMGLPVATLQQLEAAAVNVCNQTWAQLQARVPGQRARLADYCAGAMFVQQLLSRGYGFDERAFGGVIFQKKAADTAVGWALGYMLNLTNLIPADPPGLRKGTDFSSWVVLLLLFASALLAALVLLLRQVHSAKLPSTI
Put plainly: Inhibition of human NTPDase2 at 100 uM using ATP as substrate preincubated for 3 mins followed by substrate addition measured after 10 mins by malachite green reagent-based assay. Summed up:
as §1

Assay [4] deals with P2Y purinoceptor 4 (Homo sapiens) (UniProt P51582). Put plainly: Agonist activity at recombinant human P2RY4 expressed in AD293 cells assessed as increase in intracellular calcium levels by Fluo-4/AM dye-based spectrofluorometer. The class given is functional, cell-based. An outline of the steps: (§2)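 Human P2Y2, P2Y4 or P2Y6 receptor stably expressed in AD293 cells. Compound at 100 μM. Agonism read as change in intracellular calcium (Δ[Ca2+]i), with UDP or UTP as control.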
(A change in cytosolic calcium serves as a functional read-out for many receptors and channels.)

The target in assay [5] is P2Y purinoceptor 6 (Homo sapiens) (UniProt Q15077). Put plainly: Agonist activity at recombinant human P2RY6 expressed in AD293 cells assessed as increase in intracellular calcium levels by Fluo-4/AM dye-based spectrofluorometer. The assay is classed as functional, cell-based. An outline of the steps:
as §2

Sequence of P2Y purinoceptor 6 (Homo sapiens) (Q15077 whole entry): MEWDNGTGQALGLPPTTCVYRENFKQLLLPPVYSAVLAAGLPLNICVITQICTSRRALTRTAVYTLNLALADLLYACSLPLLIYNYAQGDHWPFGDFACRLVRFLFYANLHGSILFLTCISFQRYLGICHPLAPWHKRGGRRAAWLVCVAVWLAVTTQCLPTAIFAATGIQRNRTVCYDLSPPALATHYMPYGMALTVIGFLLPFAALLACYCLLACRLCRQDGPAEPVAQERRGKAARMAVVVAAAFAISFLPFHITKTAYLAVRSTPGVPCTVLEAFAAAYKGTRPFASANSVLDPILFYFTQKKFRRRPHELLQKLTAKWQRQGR
Sequence of P2Y purinoceptor 4 (Homo sapiens) (P51582 whole entry): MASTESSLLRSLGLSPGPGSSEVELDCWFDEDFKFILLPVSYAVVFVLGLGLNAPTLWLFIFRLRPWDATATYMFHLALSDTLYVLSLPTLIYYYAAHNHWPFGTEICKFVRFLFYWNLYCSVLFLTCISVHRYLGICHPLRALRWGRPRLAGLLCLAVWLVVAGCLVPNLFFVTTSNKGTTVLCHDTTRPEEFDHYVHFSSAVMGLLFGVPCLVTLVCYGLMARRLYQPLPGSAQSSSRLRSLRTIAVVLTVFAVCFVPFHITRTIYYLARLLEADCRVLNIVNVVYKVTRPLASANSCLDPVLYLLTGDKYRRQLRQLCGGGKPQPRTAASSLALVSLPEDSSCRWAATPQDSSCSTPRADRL

On to `O=c1ccn([C@@H]2O[C@H](COP(=S)(S)OP(=O)(O)CP(=O)(O)O)[C@@H](O)[C@H]2O)c(=O)[nH]1` (stereo not given in full), for which the values for the inhibition in assay [1], in assay [2] and in assay [3] were 80 to 100%, 15% and 15%, respectively. In addition, the result in assay [4] was inactive. Further, the outcome in assay [5] was Active.
As to `O=c1ccn([C@@H]2O[C@H](COP(=S)(S)OP(=O)(O)O)[C@@H](O)[C@H]2O)c(=O)[nH]1` (stereo not given in full), the inhibition in assay [1] was 80 to 100%; in assay [2], 15%; in assay [3] it was 15%. Also, the result in assay [4] was inactive. The result in assay [5] was Active.
`O=c1ccn([C@@H]2O[C@H](COP(=S)(S)OP(=O)(O)OP(=O)(O)O)[C@@H](O)[C@H]2O)c(=O)[nH]1` (stereo not given in full) gave an inhibition in assay [1] of 100%. Moreover, the inhibition entry in assay [2] and in assay [3] was “inactive” in each case. Besides, the outcome in assay [4] was inactive. In assay [5], the result was Active.
